Test results taken from article PMC4806563 (Nature chemistry, 2016).

Key:
PGTs 141–144 = experiment: Glycan microarray on ACG slide, PGTs 141–144 binding; design: species or system human; details: panel of glycans I–XI on ACG slide
Method in brief: (§1)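 Glycans I–XI carry a phosphonic acid tail and immobilize spontaneously and covalently on an aluminium oxide-coated glass (ACG) slide. Glycan concentration sets density and spacing. The printed array is incubated with antibody, then with a secondary antibody, and read by fluorescence. Surface dissociation constants (K_D surf) for glycan–antibody binding are derived from the signals.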

[1] = system: DyLight649-conjugated donkey anti-human IgG antibody; experiment: NHS glycan array, binding of secondary antibody; details: NHS slide
PG16 [2] = experiment: Glycan microarray on NHS-activated glass slide, PG16 binding; design: species or system human; details: glycans printed at 100 μM
PG16 [3] = experiment: Glycan microarray on ACG slide, PG16 binding; design: species or system human; details: ACG surface, 100 μM printed, serial dilution experiment
Method in brief: as §1

CC(=O)N[C@H]1[C@H](O[C@H]2[C@H](O)[C@@H](NC(C)=O)C(O)O[C@@H]2CO)O[C@H](CO)[C@@H](O[C@@H]2O[C@H](CO[C@H]3O[C@H](CO[C@H]4O[C@H](CO)[C@@H](O)[C@H](O)[C@@H]4O[C@H]4O[C@H](CO)[C@@H](O)[C@H](O)[C@@H]4O)[C@@H](O)[C@H](O[C@H]4O[C@H](CO)[C@@H](O)[C@H](O)[C@@H]4O[C@H]4O[C@H](CO)[C@@H](O)[C@H](O)[C@@H]4O)[C@@H]3O)[C@@H](O)[C@H](O[C@H]3O[C@H](CO)[C@@H](O)[C@H](O)[C@@H]3O[C@H]3O[C@H](CO)[C@@H](O)[C@H](O)[C@@H]3O[C@H]3O[C@H](CO)[C@@H](O)[C@H](O)[C@@H]3O)[C@@H]2O)[C@@H]1O (stereo partly shown) [Man9GlcNAc2]
PGTs 141–144 binding (PGTs 141–144): significant decrease in the affinity

Man4GlcAc2 [glycan 5]
fluorescent signal from non-specific binding of secondary antibody [1]: strong fluorescent signal

Man5GlcNAc2 [IV]
PG16 binding (PG16 [2]): could not observe binding
PG16 binding (PG16 [3]): unable to detect
